Our source for the Activity values is ChEMBL document CHEMBL2203173 (J Med Chem, 2012).

Data set [1] relates to Mus musculus. The experiment in a line: Toxicity in BALB/c nu/nu mouse xenografted with human DMS53 cells assessed as vacuolation at 3 mg/kg, iv administered for 5 days a week measured after 21 days by hematoxylin and eosin staining method. The conditions noted are these: in vivo, 504 h. Also on record: dose 3 mg/kg, route intravenous. Format: organism-based, DMS-53. In short, it runs like this: (§1)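 Nude mice with DMS-53 xenografts dosed by tail-vein iv injection in 30% propylene glycol/saline, starting at 100 mm3 tumour volume, 5 days/week for 21 days. Spleen, kidney, liver, heart, lungs and brain were stained with H&E, Perls' (Fe loading) and Gomori Trichrome (fibrosis) by standard methods, and an independent veterinary pathologist examined them.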
Background: In xenograft studies the graft and the host belong to different species.

For data set [2], the system named is Mus musculus. The experiment in a line: Toxicity in BALB/c nu/nu mouse xenografted with human DMS53 cells assessed as cardiac fibrosis at 6 mg/kg, iv administered for 5 days a week measured after 21 days by […]. Format: organism-based, Heart, DMS-53. The conditions noted are these: in vivo, 504 h. Also on record: dose 6 mg/kg, route intravenous. In short, it runs like this:
(§2)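 DMS-53 xenograft nude mice given agents iv by tail vein 5 days/week in 30% propylene glycol/saline for 21 days. At sacrifice, heart sections were stained with Gomori Trichrome to detect fibrosis. Spleen, kidney, liver, heart, lungs and brain were also stained with H&E and Perls' and examined by an independent veterinary pathologist.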

Data set [3] relates to Mus musculus. The experiment in a line: Toxicity in BALB/c nu/nu mouse xenografted with human DMS53 cells assessed as body weight change at 10 mg/kg, po administered for 3 times a week measured after 20 days. The conditions noted are these: in vivo, 480 h.
The subject of data set [4] is Mus musculus. The experiment in a line: Toxicity in BALB/c nu/nu mouse xenografted with human DMS53 cells assessed as change in brain histology at 6 mg/kg, iv administered for 5 days a week measured after 21 days by hematoxylin and eosin staining method. Set-up: dose 6 mg/kg, route intravenous. Conditions: in vivo, 504 h. It is filed as organism-based, DMS-53. In short, it runs like this:
(§3)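 DMS-53 xenografts in nude mice; dosing started at 100 mm3 tumor volume. Agents given iv via tail vein, 5 days/week for 21 days, vehicle 30% propylene glycol/saline, vehicle-treated controls. Mice sacrificed day 21. Body and organ weights and hematological indices recorded. Spleen, kidney, liver, heart, lungs and brain were stained with H&E, Perls' and Gomori Trichrome and read by an independent veterinary pathologist.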

Data set [5] deals with Mus musculus. The experiment in a line: Toxicity in BALB/c nu/nu mouse xenografted with human DMS53 cells assessed as change in hemoglobin level at 6 mg/kg, iv administered for 5 days a week measured after 21 days. Set-up: dose 6 mg/kg, route intravenous. The conditions noted are these: in vivo, 504 h. It is filed as organism-based, DMS-53. In short, it runs like this: as §3

The subject of data set [6] is Mus musculus. The experiment in a line: Toxicity in BALB/c nu/nu mouse xenografted with human DMS53 cells assessed as change in RBC count at 3 mg/kg, iv administered for 5 days a week measured after 21 days. Format: organism-based, DMS-53. Also on record: dose 3 mg/kg, route intravenous. Conditions: in vivo, 504 h.
In data set [7] the test system is Mus musculus. The experiment in a line: Toxicity in BALB/c nu/nu mouse xenografted with human DMS53 cells assessed as change in hemoglobin level at 3 mg/kg, iv administered for 5 days a week measured after 21 days. Also on record: dose 3 mg/kg, route intravenous. Conditions: in vivo, 504 h. It is filed as organism-based, DMS-53. The method, boiled down:
as §3

For data set [8], the system named is Mus musculus. The experiment in a line: Toxicity in BALB/c nu/nu mouse xenografted with human DMS53 cells assessed as vacuolation at 6 mg/kg, iv administered for 5 days a week measured after 21 days by hematoxylin and eosin staining method. It is filed as organism-based, DMS-53. Set-up: dose 6 mg/kg, route intravenous. The conditions noted are these: in vivo, 504 h. The method, boiled down:
as §1

In data set [9] the test system is Mus musculus. The experiment in a line: Toxicity in BALB/c nu/nu mouse xenografted with human DMS53 cells assessed as hepatocellular necrosis at 6 mg/kg, iv administered for 5 days a week measured after 21 days by hematoxylin and eosin staining method. It is filed as organism-based, DMS-53. Also on record: dose 6 mg/kg, route intravenous. Conditions: in vivo, 504 h. The method, boiled down: as §1

Data set [10] has as its system Mus musculus. The experiment in a line: Toxicity in BALB/c nu/nu mouse xenografted with human DMS53 cells assessed as change in hematocrit level at 7.5 mg/kg, po administered for 3 times a week measured after 20 days. It is filed as organism-based, DMS-53. Also on record: dose 7.5 mg/kg, route oral. The conditions noted are these: in vivo, 480 h. In short, it runs like this: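 Nude mice bearing DMS-53 xenografts gavaged 3 times/week for 20 days, vehicle 30% propylene glycol/saline, vehicle controls, n = 6-11 mice/condition. Sacrifice on day 20. Organ weights and hematological indices recorded. Spleen, kidney, liver, heart, lungs and brain examined histologically, hearts stained with Gomori Trichrome for fibrosis.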

In data set [11] the test system is Mus musculus. The experiment in a line: Toxicity in BALB/c nu/nu mouse xenografted with human DMS53 cells assessed as hepatocellular necrosis at 3 mg/kg, iv administered for 5 days a week measured after 21 days by hematoxylin and eosin staining method. Format: organism-based, DMS-53. Also on record: dose 3 mg/kg, route intravenous. Conditions: in vivo, 504 h. The method, boiled down:
as §1

Data set [12] has as its system Mus musculus. The experiment in a line: Toxicity in BALB/c nu/nu mouse xenografted with human DMS53 cells assessed as vacuolation at 8 mg/kg, iv administered for 5 days a week measured after 21 days by hematoxylin and eosin staining method. It is filed as organism-based, DMS-53. Also on record: dose 8 mg/kg, route intravenous. The conditions noted are these: in vivo, 504 h. In short, it runs like this:
as §1

Data set [13] concerns Mus musculus. The experiment in a line: Toxicity in BALB/c nu/nu mouse xenografted with human DMS53 cells assessed as change in organ weight at 8 mg/kg, iv administered for 5 days a week measured after 21 days. It is filed as organism-based, DMS-53. Also on record: dose 8 mg/kg, route intravenous. Conditions: in vivo, 504 h. The method, boiled down:
(§4)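 DMS-53 xenograft-bearing nude mice, treatment started at 100 mm3 tumour volume: iv tail-vein dosing in 30% propylene glycol/saline, 5 days/week for 21 days. Organs were weighed at sacrifice and compared with vehicle-control mice.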

Data set [14] has as its system Mus musculus. The experiment in a line: Toxicity in BALB/c nu/nu mouse xenografted with human DMS53 cells assessed as change in platelet count at 8 mg/kg, iv administered for 5 days a week measured after 21 days. Set-up: dose 8 mg/kg, route intravenous. Format: organism-based, DMS-53. Conditions: in vivo, 504 h. In short, it runs like this: (§5)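 Nude mice carrying DMS-53 xenografts (treatment from 100 mm3) received iv tail-vein doses in 30% propylene glycol/saline, 5 days/week for 21 days. Hematological indices (RBC, hemoglobin, hematocrit, reticulocytes, WBC, platelets) were then compared with vehicle controls.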

In data set [15] the test system is Mus musculus. The experiment in a line: Toxicity in BALB/c nu/nu mouse xenografted with human DMS53 cells assessed as change in reticulocyte count at 4 mg/kg, iv administered for 5 days a week measured after 21 days. It is filed as organism-based, DMS-53. Set-up: dose 4 mg/kg, route intravenous. The conditions noted are these: in vivo, 504 h. In short, it runs like this:
as §5

The subject of data set [16] is Mus musculus. The experiment in a line: Toxicity in BALB/c nu/nu mouse xenografted with human DMS53 cells assessed as change in platelet count at 4 mg/kg, iv administered for 5 days a week measured after 21 days. Format: organism-based, DMS-53. Set-up: dose 4 mg/kg, route intravenous. The conditions noted are these: in vivo, 504 h. The method, boiled down:
as §5

In data set [17] the test system is Mus musculus. The experiment in a line: Toxicity in BALB/c nu/nu mouse xenografted with human DMS53 cells assessed as cardiac fibrosis at 8 mg/kg, iv administered for 5 days a week measured after 21 days by […]. It is filed as organism-based, Heart, DMS-53. Set-up: dose 8 mg/kg, route intravenous. The conditions noted are these: in vivo, 504 h. In short, it runs like this:
as §2

The test system of data set [18] is Mus musculus. The experiment in a line: Toxicity in BALB/c nu/nu mouse xenografted with human DMS53 cells assessed as change in organ weight at 4 mg/kg, iv administered for 5 days a week measured after 21 days. Format: organism-based, DMS-53. Also on record: dose 4 mg/kg, route intravenous. The conditions noted are these: in vivo, 504 h. The method, boiled down: as §4

Data set [19] relates to Mus musculus. The experiment in a line: Toxicity in BALB/c nu/nu mouse xenografted with human DMS53 cells assessed as change in spleen weight at 20 mg/kg, po administered for 3 times a week measured after 20 days. It is filed as organism-based, DMS-53. Also on record: dose 20 mg/kg, route oral. The conditions noted are these: in vivo, 480 h. In short, it runs like this:
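DMS-53 xenograft nude mice were gavaged 3 times/week in 30% propylene glycol/saline vehicle for 20 days and then sacrificed. Organ weights and histology of spleen, kidney, liver, heart, lungs and brain were compared with vehicle controls. n = 6-11 mice/condition.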

Data set [20] relates to Mus musculus. The experiment in a line: Toxicity in BALB/c nu/nu mouse xenografted with human DMS53 cells assessed as cardiac fibrosis at 4 mg/kg, iv administered for 5 days a week measured after 21 days by […]. Format: organism-based, Heart, DMS-53. Set-up: dose 4 mg/kg, route intravenous. Conditions: in vivo, 504 h. The method, boiled down: as §2

Data set [21] relates to Mus musculus. The experiment in a line: Toxicity in BALB/c nu/nu mouse xenografted with human DMS53 cells assessed as change in body weight at 8 mg/kg, iv administered for 5 days a week measured after 21 days. Format: organism-based, DMS-53. Also on record: dose 8 mg/kg, route intravenous. Conditions: in vivo, 504 h. The method, boiled down:
as §3

Data set [22] concerns Mus musculus. The experiment in a line: Toxicity in BALB/c nu/nu mouse xenografted with human DMS53 cells assessed as hepatocellular fibrosis at 8 mg/kg, iv administered for 5 days a week measured after 21 days by hematoxylin and eosin staining method. Conditions: in vivo, 504 h. Also on record: dose 8 mg/kg, route intravenous. Format: organism-based, DMS-53. In short, it runs like this:
as §1

The subject of data set [23] is Mus musculus. The experiment in a line: Toxicity in BALB/c nu/nu mouse xenografted with human DMS53 cells assessed as change in body weight at 4 mg/kg, iv administered for 5 days a week measured after 21 days. Format: organism-based, DMS-53. Also on record: dose 4 mg/kg, route intravenous. Conditions: in vivo, 504 h. In short, it runs like this: as §3
The subject of data set [24] is Mus musculus. The experiment in a line: Toxicity in BALB/c nu/nu mouse xenografted with human DMS53 cells assessed as hepatocellular fibrosis at 4 mg/kg, iv administered for 5 days a week measured after 21 days by hematoxylin and eosin staining method. Format: organism-based, DMS-53. Set-up: dose 4 mg/kg, route intravenous. The conditions noted are these: in vivo, 504 h. In short, it runs like this: as §1

The structures appear in SMILES notation.

Turning to `CCN(C)C(=S)NN=C(c1ccccn1)c1ccccn1.Cl`, the Activity result with Mus musculus [1], in the data set with Mus musculus [2], in the data set with Mus musculus [3], in the data set with Mus musculus [4], in the data set with Mus musculus [5] and in the data set with Mus musculus [6] was “Non-toxic” in each case. Further, the Activity entry in the data set with Mus musculus [7] is listed as “Non-toxic”; with Mus musculus [8] it was “Toxic”; in the data set with Mus musculus [9], “Non-toxic”; with Mus musculus [10], “Toxic”; with Mus musculus [11], “Non-toxic”.
As to `CN(C(=S)NN=C(c1ccccn1)c1ccccn1)C1CCCCC1.Cl`, the Activity result is “Toxic” with Mus musculus [12]; “Toxic” in the data set on Mus musculus [13]; “Non-toxic” in the data set on Mus musculus [14]; “Non-toxic” in the data set on Mus musculus [15]; “Toxic” in the data set with Mus musculus [16]; “Non-toxic” in the data set on Mus musculus [17]. Also, the Activity entry with Mus musculus [18], in the data set with Mus musculus [19], in the data set on Mus musculus [20], in the data set with Mus musculus [21], in the data set on Mus musculus [22] and in the data set with Mus musculus [23] was “Non-toxic” throughout. For the same compound, the Activity result in the data set with Mus musculus [24] is “Non-toxic”.
